Measured values: ChEMBL document CHEMBL3286385, “Novel 1-[4-(Aminosulfonyl)phenyl]-1H-1,2,4-triazole derivatives with remarkable selective COX-2 inhibition: design, synthesis, molecular docking, anti-inflammatory and ulcerogenicity studies” (Eur J Med Chem, 2014)
pIC50: −log10 of the molar value.

Tests used:
[1] = test system: Rattus norvegicus; assay: Gastric toxicity in rat assessed as ulcer index at 0.28 mmol/kg, po; type: organism-based; settings: in vivo
[2] = test system: Rattus norvegicus; assay: Antiinflammatory activity against albino rat assessed as inhibition of carrageenan-induced paw edema at 0.28 mmol/kg, po administered 30 mins prior to carrageenan challenge measured after 3 hrs relative to celecoxib; type: functional; parameters: scale not given: the % may be the effect or the level left
[3] = test system: Rattus norvegicus; assay: Antiinflammatory activity against albino rat assessed as inhibition of carrageenan-induced paw edema at 0.28 mmol/kg, po administered 30 mins prior to carrageenan challenge measured after 3 hrs relative to indomethacin; type: functional; parameters: scale not given: the % may be the effect or the level left
[4] = test system: Rattus norvegicus; assay: Antiinflammatory activity against albino rat assessed as inhibition of carrageenan-induced paw edema at 0.28 mmol/kg, po administered 30 mins prior to carrageenan challenge measured after 5 hrs relative to control; type: functional
How it was run: (§1)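 Adult male albino rats (120–140 g), in groups of four, were fasted 24 h with water allowed. Compounds were given orally as a suspension in 0.5% w/v CMC in water, and controls received CMC alone. After 30 min, 0.1 mL of 1% carrageenan in saline was injected subplantar into the right hind paw and saline into the left. Paw thickness was measured by caliper. % inhibition = [(VR−VL)control − (VR−VL)treated]/(VR−VL)control; one-way ANOVA.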

[5] = test system: Rattus norvegicus; assay: Antiinflammatory activity against albino rat assessed as inhibition of carrageenan-induced paw edema at 0.28 mmol/kg, po administered 30 mins prior to carrageenan challenge measured after 1 hr relative to control; type: functional; how it was run: as §1
[6] = test system: Rattus norvegicus; assay: Antiinflammatory activity against albino rat assessed as inhibition of carrageenan-induced paw edema at 0.28 mmol/kg, po administered 30 mins prior to carrageenan challenge measured after 2 hrs relative to control; type: functional; how it was run: as §1
[7] = test system: Rattus norvegicus; assay: Antiinflammatory activity against albino rat assessed as inhibition of carrageenan-induced paw edema at 0.28 mmol/kg, po administered 30 mins prior to carrageenan challenge measured after 4 hrs relative to control; type: functional; how it was run: as §1
[8] = test system: Rattus norvegicus; assay: Antiinflammatory activity against albino rat assessed as inhibition of carrageenan-induced paw edema at 0.28 mmol/kg, po administered 30 mins prior to carrageenan challenge measured after 3 hrs relative to control; type: functional; how it was run: as §1
[9] = biological target: T1, Prostaglandin G/H synthase 2 (Homo sapiens, UniProt P35354); assay: Inhibition of human recombinant COX2 using ADHP as substrate after 20 mins by fluorescence assay
T1 sequence (P35354 whole entry): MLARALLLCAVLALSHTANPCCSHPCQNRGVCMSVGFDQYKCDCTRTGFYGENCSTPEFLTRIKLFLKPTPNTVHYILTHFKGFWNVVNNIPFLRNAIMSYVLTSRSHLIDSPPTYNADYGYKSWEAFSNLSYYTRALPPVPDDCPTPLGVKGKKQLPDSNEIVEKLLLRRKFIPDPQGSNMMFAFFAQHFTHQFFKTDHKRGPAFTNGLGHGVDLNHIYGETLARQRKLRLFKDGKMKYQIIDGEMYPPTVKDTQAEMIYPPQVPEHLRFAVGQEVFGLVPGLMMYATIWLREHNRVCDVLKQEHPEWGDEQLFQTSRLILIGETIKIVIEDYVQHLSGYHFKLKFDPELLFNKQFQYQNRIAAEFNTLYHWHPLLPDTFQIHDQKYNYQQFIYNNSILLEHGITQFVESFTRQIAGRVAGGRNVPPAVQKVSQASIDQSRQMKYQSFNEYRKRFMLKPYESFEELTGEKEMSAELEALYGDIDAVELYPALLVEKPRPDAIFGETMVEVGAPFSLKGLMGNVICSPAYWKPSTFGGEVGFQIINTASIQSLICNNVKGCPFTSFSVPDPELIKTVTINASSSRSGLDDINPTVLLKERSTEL
How it was run: (§2)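 Ovine COX-1 or human recombinant COX-2 was preincubated 20 min at room temperature with a range of compound concentrations in 100 mM Tris-HCl pH 8.0, heme and ADHP. Arachidonic acid was then added for 2 min at room temperature, and resorufin fluorescence was read. IC50 came from the dose-response curve (triplicate determinations). Selectivity index = COX-1 IC50/COX-2 IC50.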

[10] = Selectivity index, ratio of IC50 for ovine COX1 to IC50 for human recombinant COX2; how it was run: as §2
[11] = biological target: T2, Prostaglandin G/H synthase 1 (Ovis aries, UniProt P05979); assay: Inhibition of ovine COX1 using ADHP as substrate after 20 mins by fluorescence assay; how it was run: as §2
T2 sequence (P05979 whole entry): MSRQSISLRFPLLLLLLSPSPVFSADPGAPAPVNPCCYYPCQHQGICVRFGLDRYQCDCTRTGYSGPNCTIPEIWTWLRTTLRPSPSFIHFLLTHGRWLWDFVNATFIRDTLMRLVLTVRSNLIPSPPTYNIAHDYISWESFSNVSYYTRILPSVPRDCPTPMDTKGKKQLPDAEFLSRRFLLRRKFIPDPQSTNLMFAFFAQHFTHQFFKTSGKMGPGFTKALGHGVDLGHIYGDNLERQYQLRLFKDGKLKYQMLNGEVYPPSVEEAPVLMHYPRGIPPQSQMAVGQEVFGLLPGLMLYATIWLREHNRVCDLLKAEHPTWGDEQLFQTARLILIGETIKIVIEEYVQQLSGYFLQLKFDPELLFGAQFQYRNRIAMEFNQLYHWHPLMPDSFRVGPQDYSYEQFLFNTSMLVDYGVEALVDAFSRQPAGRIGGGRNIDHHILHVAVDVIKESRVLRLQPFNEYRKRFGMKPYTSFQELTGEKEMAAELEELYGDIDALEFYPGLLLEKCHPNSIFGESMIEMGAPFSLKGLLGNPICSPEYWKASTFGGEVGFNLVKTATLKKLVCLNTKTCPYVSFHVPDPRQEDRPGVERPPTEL

| Compound | UI [1] | Activity [2] [%] | Activity [3] [%] | inhibition in vivo at 280 µmol/kg [4] [%] | inhibition in vivo at 280 µmol/kg [5] [%] | inhibition in vivo at 280 µmol/kg [6] [%] | inhibition in vivo at 280 µmol/kg [7] [%] | inhibition in vivo at 280 µmol/kg [8] [%] | pIC50 [9] | Ratio IC50 [10] | pIC50 [11] |
| --- | --- | --- | --- | --- | --- | --- | --- | --- | --- | --- | --- |
| NC(=O)c1nc(-c2ccccc2)n(-c2ccc(S(N)(=O)=O)cc2)n1 | 2 | 75 | 66 | 42 | 43 | 48 | 49 | 52 |  |  |  |
| NNC(=O)c1nc(-c2ccccc2)n(-c2ccc(S(N)(=O)=O)cc2)n1 | 3 | 87 | 76 | 32 | 32 | 53 | 45 | 60 |  |  |  |
| COC(=O)c1nc(-c2ccccc2)n(-c2ccc(S(N)(=O)=O)cc2)n1 | 3 | 100 | 87 | 46 | 38 | 48 | 61 | 69 |  |  |  |
| Cc1ccc(-c2cc(C(F)(F)F)nn2-c2ccc(S(N)(=O)=O)cc2)cc1 [CELECOXIB] | 0.5 | 100 |  | 52 | 44 | 50 | 59 | 69 |  |  |  |
| NS(=O)(=O)c1ccc(-n2nc(C(=O)NCc3ccccc3)nc2-c2ccccc2)cc1 | 3 | 84 | 73 | 29 | 42 | 47 | 36 | 58 | 5.77 | > 588 | < 3.00 |
| NS(=O)(=O)c1ccc(-n2nc(C(=O)Nc3ccc(Cl)cc3)nc2-c2ccccc2)cc1 | 0.5 | 97 | 85 | 44 | 36 | 62 | 53 | 67 | 6.33 | > 2130 | < 3.00 |
| COc1ccc2c(c1)c(CC(=O)O)c(C)n2C(=O)c1ccc(Cl)cc1 [INDOMETHACIN] | 39 |  | 100 | 84 | 54 | 66 | 81 | 79 |  |  |  |
| NS(=O)(=O)c1ccc(-n2nc(C(=O)Nc3nc4ccccc4s3)nc2-c2ccccc2)cc1 | 1 | 78 | 68 | 38 | 20 | 32 | 44 | 54 | 6.42 | 2100 | 3.10 |
| Cc1ccc(NC(=O)c2nc(-c3ccccc3)n(-c3ccc(S(N)(=O)=O)cc3)n2)cc1 | 1 | 110 | 96 | 65 | 40 | 47 | 71 | 76 | 5.72 | 271 | 3.29 |
| CC(C)NC(=O)c1nc(-c2ccccc2)n(-c2ccc(S(N)(=O)=O)cc2)n1 | 0 | 80 | 70 | 43 | 21 | 43 | 44 | 55 | 4.80 | > 62.5 | < 3.00 |
| NS(=O)(=O)c1ccc(-n2nc(C(=O)NC3CCCCC3)nc2-c2ccccc2)cc1 | 0 | 94 | 82 | 42 | 20 | 43 | 53 | 65 | 6.18 | > 1520 | < 3.00 |
| COc1ccc(NC(=O)c2nc(-c3ccccc3)n(-c3ccc(S(N)(=O)=O)cc3)n2)cc1 | 2.3 | 113 | 99 | 55 | 53 | 57 | 73 | 78 | 6.05 | > 1120 | < 3.00 |
| CC(=O)c1ccc(NC(=O)c2nc(-c3ccccc3)n(-c3ccc(S(N)(=O)=O)cc3)n2)cc1 | 0.5 | 106 | 92 | 42 | 53 | 68 | 64 | 73 |  |  |  |
| COc1ccc(NC(=O)c2nc(-c3ccccc3)n(-c3ccc(S(N)(=O)=O)cc3)n2)cc1OC | 0 | 104 | 91 | 60 | 22 | 52 | 63 | 72 | 5.89 | 266 | 3.46 |
